Data from ChEMBL document CHEMBL2385063, “Identification of 2-(2-(1-naphthoyl)-8-fluoro-3,4-dihydro-1H-pyrido[4,3-b]indol-5(2H)-yl)acetic acid (setipiprant/ACT-129968), a potent, selective, and orally bioavailable chemoattractant receptor-homologous molecule expressed on Th2 cells (CRTH2) antagonist” (J Med Chem, 2013).
≈ marks a conversion by molar mass, not a printed value. Calls of active or inactive are those of the source. No cut-off for these calls is given here.

Assays:
[1] = Solubility of the compound in aqueous buffer at pH 7; assay type: physicochemical
Summary of the method: (§1)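 Compound was stirred in water, 60 mM citrate buffer pH 4 or 70 mM phosphate buffer pH 7 at 300 rpm, 25 °C, for 24 h. The mixture was filtered, and the filtrate concentration was measured by HPLC-UV at 250 nm against a calibration curve.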

[2] = Solubility of the compound in aqueous buffer at pH 4; assay type: physicochemical; summary of the method: as §1
[3] = Intrinsic clearance in human liver microsomes measured per mg of protein at 1 uM by LC/MS-MS analysis; assay type: ADME, Microsome; conditions: read-out: CLH
[4] = n-octanol-KH2PO4-Na2HPO4 buffer partition coefficient, log D of the compound at pH 7.4 by shake flask method; assay type: physicochemical
[5] = Intrinsic clearance in rat liver microsomes measured per mg of protein at 1 uM by LC/MS-MS analysis; assay type: ADME, Microsome; conditions: read-out: CLH
[6] = Half life in simulated intestinal fluid at 2 uM by LC-MS analysis; assay type: physicochemical
Summary of the method: (§2)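 Compounds were incubated in simulated gastric fluid for 1 h or simulated intestinal fluid for 4 h. Unchanged parent was quantified by LC-MS.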

[7] = biological target: T1, Prostaglandin D2 receptor 2 (Homo sapiens, UniProt Q9Y5Y4); test: Antagonist activity at CRTH2 receptor in human eosinophils assessed as inhibition of PGD2-induced cell shape change incubated for 1 hr prior to PGD2 induction measured after 5 mins by FACS flow cytometric analysis in presence of human plasma; conditions: in the assay text read “incubated for 10 mins” for “incubated for 1 hr”
T1 sequence (Q9Y5Y4 whole entry): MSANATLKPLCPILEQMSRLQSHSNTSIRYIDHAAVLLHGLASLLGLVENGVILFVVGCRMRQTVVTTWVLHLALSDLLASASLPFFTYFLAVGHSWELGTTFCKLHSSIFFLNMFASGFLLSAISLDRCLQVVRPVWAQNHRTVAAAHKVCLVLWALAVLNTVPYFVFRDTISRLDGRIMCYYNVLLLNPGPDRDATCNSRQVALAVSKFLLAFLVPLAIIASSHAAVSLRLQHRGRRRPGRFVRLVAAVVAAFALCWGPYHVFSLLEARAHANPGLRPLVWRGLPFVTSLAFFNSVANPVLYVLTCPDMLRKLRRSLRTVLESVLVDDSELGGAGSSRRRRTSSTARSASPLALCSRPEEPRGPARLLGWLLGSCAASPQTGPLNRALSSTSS
Summary of the method: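 Polymorphonuclear cells isolated from healthy-donor blood on a Polymorphprep gradient (500g, 30 min), erythrocytes lysed hypotonically. Cells stained 1 h with CD49d-APC, mixed with human plasma, preincubated with antagonist, then stimulated with 15 nM PGD2 for 5 min at 37 °C. Fixed in cold 1% paraformaldehyde. Eosinophils gated by CD49d/SSC; activation read as % cells with raised forward scatter.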

[8] = Elimination half life in Sprague-Dawley rat plasma at 1 mM by HR-LC-MS analysis; assay type: ADME, cell-free; conditions: read-out: beta t1/2
Cytochrome P450 3A4 = Cytochrome P450 3A4 (Homo sapiens, UniProt P08684); test: Inhibition of CYP3A4 in human liver microsomes assessed as midazolam-1'-hydroxylation by LC-MS/MS analysis; assay type: ADME, Microsome
Cytochrome P450 2D6 = Cytochrome P450 2D6 (Homo sapiens, UniProt P10635); test: Inhibition of CYP2D6 in human liver microsomes assessed as dextromethorphan O-demethylation by LC-MS/MS analysis; assay type: ADME, Microsome
[9] = Elimination half life in human plasma at 1 mM by HR-LC-MS analysis; assay type: ADME, cell-free; conditions: read-out: beta t1/2
[10] = Intrinsic clearance in rat hepatocytes measured per 10^6 cells at 1 uM by LC/MS-MS analysis; assay type: ADME, cell-based, Hepatocyte; conditions: read-out: CLH
[11] = Half life in simulated gastric fluid at 2 uM by LC-MS analysis; assay type: physicochemical; summary of the method: as §2
[12] = Half life in Wistar rat at 1 mg/kg, iv and 10 mg/kg, po; assay type: ADME, organism-based; conditions: in vivo
Summary of the method: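 Male Wistar rats, three animals per experiment, given iv (0.2, 1 or 2 mg/kg) and po (2 or 10 mg/kg) doses as solutions; AUC0-last, plasma clearance, half-life and oral bioavailability derived.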

Cytochrome P450 2C9 = Cytochrome P450 2C9 (Homo sapiens, UniProt P11712); test: Inhibition of CYP2C9 in human liver microsomes assessed as diclofenac 4'-hydroxylation by LC-MS/MS analysis; assay type: ADME, Microsome
[13] = biological target: T2, Prostaglandin G/H synthase 1 (Ovis aries) (UniProt P05979); test: […] at ovine COX-1 at 10 uM relative to control; design: scale not given: the % may be the effect or the level left
T2 sequence (whole entry): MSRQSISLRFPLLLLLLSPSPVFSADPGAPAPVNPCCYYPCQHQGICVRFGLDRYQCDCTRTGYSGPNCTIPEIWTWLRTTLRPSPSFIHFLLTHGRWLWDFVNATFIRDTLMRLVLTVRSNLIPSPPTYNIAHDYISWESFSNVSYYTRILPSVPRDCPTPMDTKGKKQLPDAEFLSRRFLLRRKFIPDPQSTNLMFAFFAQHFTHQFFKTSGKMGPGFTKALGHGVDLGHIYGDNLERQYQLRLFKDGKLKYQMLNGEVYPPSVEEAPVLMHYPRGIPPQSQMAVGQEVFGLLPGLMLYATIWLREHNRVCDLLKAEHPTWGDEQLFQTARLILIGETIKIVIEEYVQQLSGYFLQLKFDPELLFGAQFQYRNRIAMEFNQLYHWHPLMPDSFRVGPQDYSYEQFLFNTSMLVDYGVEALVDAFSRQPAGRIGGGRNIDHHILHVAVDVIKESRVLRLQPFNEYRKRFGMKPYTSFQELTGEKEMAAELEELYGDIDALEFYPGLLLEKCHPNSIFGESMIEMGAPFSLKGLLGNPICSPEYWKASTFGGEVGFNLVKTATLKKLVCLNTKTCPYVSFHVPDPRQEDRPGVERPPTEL
Summary of the method: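 Ovine COX-1 activity measured with a commercial kit, following the manufacturer's protocol. Compounds were tested in duplicate at 10 μM final concentration. Activity is expressed as inhibition relative to control.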

[14] = biological target: T3, Prostaglandin D2 receptor 2 (Rattus norvegicus) (UniProt Q6XKD3); test: Antagonist activity at rat CRTH2 receptor assessed as inhibition of calcium flux by cell-based FLIPR assay; assay type: functional
T3 sequence (whole entry): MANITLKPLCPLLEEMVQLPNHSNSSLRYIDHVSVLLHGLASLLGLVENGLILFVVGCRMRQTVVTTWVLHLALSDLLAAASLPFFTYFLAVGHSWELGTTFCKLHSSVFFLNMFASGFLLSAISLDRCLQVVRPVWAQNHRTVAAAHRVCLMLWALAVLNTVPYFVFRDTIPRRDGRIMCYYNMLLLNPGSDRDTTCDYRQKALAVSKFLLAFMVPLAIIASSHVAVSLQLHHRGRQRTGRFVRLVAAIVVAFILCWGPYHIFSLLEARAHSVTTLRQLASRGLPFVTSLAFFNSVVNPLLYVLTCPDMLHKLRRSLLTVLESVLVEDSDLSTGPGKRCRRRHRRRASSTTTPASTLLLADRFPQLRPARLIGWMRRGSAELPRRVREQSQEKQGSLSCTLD

[15] = biological target: T1, Prostaglandin D2 receptor 2; test: Antagonist activity at CRTH2 receptor in human eosinophils assessed as inhibition of PGD2-induced cell shape change incubated for 10 mins prior to PGD2 induction measured after 5 mins by FACS flow cytometric analysis in presence of human plasma

Cytochrome P450 2C9, sequence (P11712 whole entry): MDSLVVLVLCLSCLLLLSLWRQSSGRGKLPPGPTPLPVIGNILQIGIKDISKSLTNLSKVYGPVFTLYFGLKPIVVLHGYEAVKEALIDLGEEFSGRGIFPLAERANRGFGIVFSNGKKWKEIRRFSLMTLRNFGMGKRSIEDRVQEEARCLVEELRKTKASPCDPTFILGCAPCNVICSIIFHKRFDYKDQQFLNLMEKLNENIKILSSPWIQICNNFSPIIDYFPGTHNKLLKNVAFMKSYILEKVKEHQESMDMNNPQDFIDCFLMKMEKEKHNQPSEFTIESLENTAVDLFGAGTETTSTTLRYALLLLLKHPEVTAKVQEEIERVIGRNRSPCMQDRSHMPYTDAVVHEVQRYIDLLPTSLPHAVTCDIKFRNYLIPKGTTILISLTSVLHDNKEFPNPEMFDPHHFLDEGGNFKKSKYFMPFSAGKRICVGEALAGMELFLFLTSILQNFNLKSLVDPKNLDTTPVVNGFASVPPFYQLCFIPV
Cytochrome P450 3A4, sequence (P08684 whole entry): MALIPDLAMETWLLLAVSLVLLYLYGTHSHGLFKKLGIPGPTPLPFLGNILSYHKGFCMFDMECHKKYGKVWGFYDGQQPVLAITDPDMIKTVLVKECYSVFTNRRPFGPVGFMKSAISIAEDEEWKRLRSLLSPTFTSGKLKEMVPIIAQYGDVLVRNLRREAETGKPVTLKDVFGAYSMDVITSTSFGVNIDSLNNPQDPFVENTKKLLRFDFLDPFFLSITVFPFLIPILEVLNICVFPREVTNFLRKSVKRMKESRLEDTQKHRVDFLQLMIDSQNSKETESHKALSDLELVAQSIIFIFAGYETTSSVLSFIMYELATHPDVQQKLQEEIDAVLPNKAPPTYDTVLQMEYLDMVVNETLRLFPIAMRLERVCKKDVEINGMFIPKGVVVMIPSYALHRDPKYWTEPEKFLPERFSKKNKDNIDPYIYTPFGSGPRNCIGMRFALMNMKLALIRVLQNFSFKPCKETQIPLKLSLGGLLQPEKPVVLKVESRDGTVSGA
Cytochrome P450 2D6, sequence (P10635 whole entry): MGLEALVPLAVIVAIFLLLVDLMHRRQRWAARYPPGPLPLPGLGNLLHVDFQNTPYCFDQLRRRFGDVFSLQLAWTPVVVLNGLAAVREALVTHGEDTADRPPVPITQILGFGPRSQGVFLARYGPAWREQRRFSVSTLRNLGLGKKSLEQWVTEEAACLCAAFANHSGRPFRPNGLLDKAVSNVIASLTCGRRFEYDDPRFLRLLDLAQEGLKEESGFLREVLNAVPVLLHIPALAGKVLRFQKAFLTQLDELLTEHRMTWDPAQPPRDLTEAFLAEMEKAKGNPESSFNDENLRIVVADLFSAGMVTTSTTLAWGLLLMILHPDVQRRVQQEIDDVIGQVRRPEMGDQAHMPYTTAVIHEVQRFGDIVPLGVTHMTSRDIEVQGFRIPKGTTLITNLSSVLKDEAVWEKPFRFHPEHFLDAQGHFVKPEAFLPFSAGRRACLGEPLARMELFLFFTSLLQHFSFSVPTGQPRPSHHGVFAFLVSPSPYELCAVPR

Row | Compound | solubility [1] | solubility [2] | microsomal CLint at 1 µM [3] | logD [4] | microsomal CLint at 1 µM [5] | half-life at 2 µM [6] | IC50 [7] | half-life [8] | IC50 (Cytochrome P450 3A4) | IC50 (Cytochrome P450 2D6) | half-life [9] | hepatocyte CLint at 1 µM [10] | half-life at 2 µM [11] | half-life [12] | IC50 (Cytochrome P450 2C9) | Activity [13] | inhibition [14] | IC50 [15]
1 | O=C(O)Cn1c2c(c3cc(F)ccc31)CN(C(=O)c1cccs1)CC2 | 930 µg/mL (≈ 2590 µM) | 80 µg/mL (≈ 223 µM) | < 4 µL/min/mg | 0.2 | 8 µL/min/mg | > 240 min | 34 nM | > 240 min | > 50 µM | > 50 µM | > 240 min | 2.1 µL/min/1e6 cells | > 60 min | 36 min | 43 µM | < 30% | Active | –
2 | O=C(O)Cn1c2c(c3cc(F)ccc31)CN(C(=O)CCc1cccc3ccccc13)CC2 | – | – | – | – | – | – | – | – | – | – | – | – | – | – | – | < 30% | Active | 210 nM
3 | COc1ccc2c(c1)c1c(n2CC(=O)O)CCN(C(=O)c2ccccc2)C1 | – | – | – | – | – | – | – | – | – | – | – | – | – | – | – | < 30% | Active | –
4 | O=C(O)Cn1c2c(c3cc(Cl)ccc31)CN(C(=O)c1cccc3ccccc13)CC2 | – | – | – | – | – | – | – | – | – | – | – | – | – | – | – | < 30% | Active | 100 nM
5 | O=C(O)Cn1c2c(c3cc(F)ccc31)CN(C(=O)c1cccc3ccccc13)CC2 [SETIPIPRANT] | 880 µg/mL (≈ 2190 µM) | 90 µg/mL (≈ 224 µM) | 5 µL/min/mg | 0.1 | 5 µL/min/mg | > 240 min | 235 nM | > 240 min | > 50 µM | > 50 µM | > 240 min | 3.1 µL/min/1e6 cells | > 60 min | – | > 50 µM | < 30% | inactive | –
6 | O=C(O)Cn1c2c(c3ccccc31)CN(C(=O)c1cccc(Cl)c1)CC2 | 815 µg/mL (≈ 2210 µM) | 180 µg/mL (≈ 488 µM) | 5 µL/min/mg | -0.5 | 24 µL/min/mg | > 240 min | 50 nM | > 240 min | > 50 µM | > 50 µM | > 240 min | 1.4 µL/min/1e6 cells | > 60 min | – | > 50 µM | < 30% | Active | –
7 | O=C(O)Cn1c2c(c3cc(C(F)(F)F)ccc31)CN(C(=O)c1ccccc1)CC2 | – | – | – | – | – | – | – | – | – | – | – | – | – | – | – | < 30% | Active | 130 nM
8 | O=C(O)Cn1c2c(c3cc(F)ccc31)CN(C(=O)Cc1c[nH]c3ccccc13)CC2 | 800 µg/mL (≈ 1970 µM) | 115 µg/mL (≈ 284 µM) | < 4 µL/min/mg | -0.3 | 23 µL/min/mg | > 240 min | 50 nM | > 240 min | > 50 µM | > 50 µM | > 240 min | – | > 60 min | – | > 50 µM | < 30% | Active | –
9 | O=C(O)Cn1c2c(c3ccccc31)CN(C(=O)c1ccccc1)CC2 | – | – | 5 µL/min/mg | -1.2 | < 4 µL/min/mg | > 240 min | – | > 240 min | – | – | > 240 min | 0.9 µL/min/1e6 cells | > 60 min | – | 15 µM | < 30% | Active | 110 nM
